The structures appear in SMILES notation.

Format in all cases: ADME
The subject of one series is Liver microsome. Description: Drug metabolism in human liver microsomes assessed as metabolite formation treated with C-1311 for 60 mins by ESI-MS/UV-vis spectroscopy in presence of 3 mM UDP-GlcUA. The note with it: 1 h. Summed up: (§1)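 Protein (5 μg UGT1A10 or microsomal) incubated with 0.2 mM substrate and 3 mM UDP-GlcUA, 60 min. HPLC on C18 at 25°C with a 15–80% methanol gradient in 0.05 M ammonium formate pH 3.4 at 1 ml/min. ESI positive-ion MS and UV/Vis spectra taken from the peaks. Glucuronide confirmed by 60 min further treatment with 1000 U E. coli β-glucuronidase.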

For series [1], the target named is T1, UDP-glucuronosyltransferase 1A10 (Homo sapiens, UniProt Q9HAW8).
T1 sequence (Q9HAW8 whole entry): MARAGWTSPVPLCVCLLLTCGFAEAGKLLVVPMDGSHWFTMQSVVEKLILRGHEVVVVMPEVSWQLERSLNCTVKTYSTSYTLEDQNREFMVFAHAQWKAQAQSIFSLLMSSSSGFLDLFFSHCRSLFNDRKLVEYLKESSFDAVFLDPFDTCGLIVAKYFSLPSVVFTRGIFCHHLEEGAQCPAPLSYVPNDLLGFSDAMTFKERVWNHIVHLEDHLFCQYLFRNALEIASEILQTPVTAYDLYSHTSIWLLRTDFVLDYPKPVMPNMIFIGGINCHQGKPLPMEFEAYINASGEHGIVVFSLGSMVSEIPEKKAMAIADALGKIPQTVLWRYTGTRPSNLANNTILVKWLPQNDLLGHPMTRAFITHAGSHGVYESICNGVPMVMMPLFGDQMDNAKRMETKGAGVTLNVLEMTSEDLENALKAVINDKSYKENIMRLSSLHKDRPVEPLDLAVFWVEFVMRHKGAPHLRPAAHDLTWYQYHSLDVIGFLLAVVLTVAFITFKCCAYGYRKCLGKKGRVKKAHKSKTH
The series is described as follows: Drug metabolism assessed as human recombinant UGT1A10-mediated compound formation treated with C-1311 for 60 mins by ESI-MS/UV-vis spectroscopy in presence of 3 mM UDP-GlcUA. The settings on record: recombinant enzyme, 1 h. Summed up: as §1

For series [2], the target named is T2, UDP-glucuronosyltransferase 1A7 (Homo sapiens, UniProt Q9HAW7).
T2 sequence (Q9HAW7 whole entry): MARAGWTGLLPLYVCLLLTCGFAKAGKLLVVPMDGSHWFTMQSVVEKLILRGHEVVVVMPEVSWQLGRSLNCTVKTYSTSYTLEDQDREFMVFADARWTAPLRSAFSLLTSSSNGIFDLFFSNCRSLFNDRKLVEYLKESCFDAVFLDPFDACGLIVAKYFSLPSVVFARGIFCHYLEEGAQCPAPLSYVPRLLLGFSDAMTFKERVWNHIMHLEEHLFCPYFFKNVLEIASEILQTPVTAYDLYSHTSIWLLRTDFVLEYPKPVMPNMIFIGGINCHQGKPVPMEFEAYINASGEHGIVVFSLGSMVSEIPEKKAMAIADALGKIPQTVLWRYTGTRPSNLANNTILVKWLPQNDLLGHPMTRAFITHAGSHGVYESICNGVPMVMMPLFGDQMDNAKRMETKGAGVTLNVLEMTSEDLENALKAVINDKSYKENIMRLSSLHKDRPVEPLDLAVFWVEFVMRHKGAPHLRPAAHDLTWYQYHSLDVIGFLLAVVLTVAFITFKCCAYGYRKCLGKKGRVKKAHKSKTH
The series is described as follows: Drug metabolism assessed as human recombinant UGT1A7-mediated compound formation treated with C-1311 for 60 mins by ESI-MS/UV-vis spectroscopy in presence of 3 mM UDP-GlcUA. The settings on record: recombinant enzyme, 1 h.

Series [3] deals with T3, UDP-glucuronosyltransferase 1A9 (Homo sapiens, UniProt O60656).
T3 sequence (O60656 whole entry): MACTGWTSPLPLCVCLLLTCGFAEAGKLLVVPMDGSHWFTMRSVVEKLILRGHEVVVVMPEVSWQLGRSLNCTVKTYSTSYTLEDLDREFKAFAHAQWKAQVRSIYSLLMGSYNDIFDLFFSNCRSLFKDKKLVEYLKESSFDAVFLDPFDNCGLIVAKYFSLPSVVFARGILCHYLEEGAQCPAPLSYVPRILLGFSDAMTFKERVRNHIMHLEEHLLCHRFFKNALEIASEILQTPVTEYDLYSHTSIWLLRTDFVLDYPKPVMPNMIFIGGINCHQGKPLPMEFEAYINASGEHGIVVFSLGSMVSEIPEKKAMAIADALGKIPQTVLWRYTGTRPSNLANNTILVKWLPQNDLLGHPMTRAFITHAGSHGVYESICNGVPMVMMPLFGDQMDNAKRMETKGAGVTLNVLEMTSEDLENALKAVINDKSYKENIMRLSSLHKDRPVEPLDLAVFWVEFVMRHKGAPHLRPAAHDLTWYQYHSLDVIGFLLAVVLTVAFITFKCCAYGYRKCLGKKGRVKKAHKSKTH
Description: Drug metabolism assessed as human recombinant UGT1A9-mediated compound formation treated with C-1305 for 60 mins by ESI-MS/UV-vis spectroscopy in presence of 3 mM UDP-GlcUA. The note with it: recombinant enzyme, 1 h. The gist of the method:
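Recombinant human UGT1A1 or UGT1A9 (5 μg protein), or single-donor human liver or intestinal microsomes (20 μg), incubated in Tris-HCl pH 7.4 with 5 mM MgCl2, 5 mM saccharolactone, 2% DMSO and 100 or 200 μM substrate. Started with UDP-GlcUA, 60 min at 37°C, in triplicate. Product identified by HPLC with positive-ion ESI-MS and UV/Vis spectra, and confirmed by β-glucuronidase hydrolysis.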

On to `CCN(CC)CCNc1ccc2ncn3c4ccc(O)cc4c(=O)c1c23` [C-1311], for which the Drug metabolism entry (in the series on Liver microsome; in series [1]; in series [2]) was “metabolite_detected” throughout.
With `CN(C)CCCNc1ccc2nnn3c4ccc(O)cc4c(=O)c1c23`, the Drug metabolism result in series [3] was “metabolite_detected”.
